# Laboratory results reported in ChEMBL document CHEMBL3758162, “Synthesis, biological characterization and molecular modeling insights of spirochromanes as potent HDAC inhibitors” (Eur J Med Chem, 2016).
# Tests used:
# [1] = system: A549; assay: Antiproliferative activity against human A549 cells assessed as cell viability after 72 hrs by CellTitre-Glo luminescent assay; assay type: functional, cell-based
# [2] = system: K562; assay: Antiproliferative activity against human K562 cells assessed as cell viability after 72 hrs by CellTitre-Glo luminescent assay; assay type: functional, cell-based
# [3] = Metabolic stability in mouse liver microsomes assessed as compound remaining at 1 uM preincubated for 10 mins measured after 30 mins by LC-MS/MS analysis; assay type: ADME; conditions: for remaining at 0.5 h, 1 µM: liver microsomes, read-out: Stability
# Outline: (§1)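 Compound at 1 µM pre-incubated 10 min at 37 °C in potassium phosphate buffer pH 7.4 with 0.5 mg/mL mouse or human hepatic microsomes. Parent quantified by LC-MS/MS (ESI+, MRM, verapamil internal standard). % remaining = peak area at 30 min / area at 0 min × 100; n≥2, mean.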
# [4] = system: Liver microsome; assay: (§2) Metabolic stability in human liver microsomes assessed as compound remaining at 1 uM preincubated for 10 mins measured after 30 mins by LC-MS/MS analysis; assay type: ADME; conditions: microsomes, 0.5 h, 1 µM; outline: as §1
# [5] = molecular target: Histone deacetylase; assay: Inhibition of HDAC in human HeLa cells nuclear extract using Fluor de lys as substrate after 15 mins by fluorometric analysis; assay type: cell-based
# [6] = Antiproliferative activity against human HCT116 cells assessed as cell viability after 72 hrs by CellTitre-Glo luminescent assay; assay type: functional, cell-based, HCT-116
# [7] = molecular target: CYP2C19 (Homo sapiens, UniProt P33261); assay: Inhibition of human CYP2C19 using 3-cyano-7-ethoxycoumarin as substrate at 10 uM after 30 mins by fluorimetric analysis; assay type: ADME; conditions: probe 3-cyano-7-ethoxycoumarin
# Outline: (§3)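 Test compounds at 10 µM in potassium phosphate buffer pH 7.4 with NADPH regenerating system (final 1.3 mM NADP⁺, 3.3 mM glucose 6-phosphate, 0.4 U/ml G6PDH); reaction started at 37 °C by adding Supersomes isoenzyme plus substrate. Enzyme and substrate amounts: CYP1A2 0.5 pmol, 5 µM CEC; CYP2C19 0.5 pmol, 25 µM CEC; CYP3A4 1 pmol, 50 µM BFC; CYP2D6 1.5 pmol, 1.5 µM AMMC. Stopped with acetonitrile/Tris base; fluorescence read; % inhibition versus enzyme without inhibitor; n≥2, mean.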
# [8] = molecular target: CYP2D6 (Homo sapiens, UniProt P10635); assay: Inhibition of human CYP2D6 using 3-[2-(N,N-diethyl-N-methylamino)ethyl]-7-methoxy-4-methylcoumarin as substrate at 10 uM after 30 mins by fluorimetric analysis; assay type: ADME; outline: as §3
# [9] = molecular target: CYP3A4 (Homo sapiens, UniProt P08684); assay: Inhibition of human CYP3A4 using 7-benzyloxy-4-(trifluoromethyl)-coumarin as substrate at 10 uM after 30 mins by fluorimetric analysis; assay type: ADME; conditions: probe 7-benzyloxy-4-(trifluoromethyl)-coumarin; outline: as §3
# [10] = Solubility of the compound at pH 4.5; assay type: physicochemical; conditions: buffer
# [11] = as §2; assay type: ADME; conditions: liver microsomes, read-out: Stability; outline: as §1
# [12] = molecular target: T1, CYP1A2 (Homo sapiens, UniProt P05177); assay: Inhibition of human CYP1A2 using 3-cyano-7-ethoxycoumarin as substrate at 10 uM after 15 mins by fluorimetric analysis; assay type: ADME; conditions: probe 3-cyano-7-ethoxycoumarin; outline: as §3
# T1 sequence (P05177 whole entry): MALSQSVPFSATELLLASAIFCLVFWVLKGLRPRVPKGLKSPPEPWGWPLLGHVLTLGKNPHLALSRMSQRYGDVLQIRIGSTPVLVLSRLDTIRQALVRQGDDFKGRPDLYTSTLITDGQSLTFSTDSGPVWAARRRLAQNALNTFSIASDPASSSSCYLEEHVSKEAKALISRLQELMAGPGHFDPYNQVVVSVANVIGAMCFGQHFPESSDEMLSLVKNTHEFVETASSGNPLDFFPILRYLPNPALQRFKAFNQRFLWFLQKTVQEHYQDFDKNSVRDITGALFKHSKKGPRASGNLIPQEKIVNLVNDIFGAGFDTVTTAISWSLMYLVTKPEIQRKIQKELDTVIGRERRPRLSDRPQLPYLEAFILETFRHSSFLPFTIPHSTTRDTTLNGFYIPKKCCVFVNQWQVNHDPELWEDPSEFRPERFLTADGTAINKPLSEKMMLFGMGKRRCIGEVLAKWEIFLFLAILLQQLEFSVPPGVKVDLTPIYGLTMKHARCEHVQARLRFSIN
# [13] = molecular target: T2, Histone deacetylase 3 (Homo sapiens, UniProt O15379); assay: Inhibition of recombinant human HDAC3 after 15 mins by fluorescence assay
# Outline: (§4)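 Recombinant human HDAC2, 3 or 6 (20, 6 and […] respectively) diluted in assay buffer with inhibitor and 25 µM fluorogenic acetyl-lysine substrate; 15 min at room temperature, then developer 10 min; fluorescence read. Concentration–inhibition data fitted by non-linear regression to give IC50; replicates n≥2, mean shown.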
# [14] = molecular target: T3, Histone deacetylase 2 (Homo sapiens, UniProt Q92769); assay: Inhibition of recombinant human HDAC2 after 15 mins by fluorescence assay; outline: as §4
# [15] = molecular target: T4, Protein deacetylase HDAC6 (Homo sapiens, UniProt Q9UBN7); assay: Inhibition of recombinant human HDAC6 after 15 mins by fluorescence assay; outline: as §4
# T4 sequence (Q9UBN7 whole entry): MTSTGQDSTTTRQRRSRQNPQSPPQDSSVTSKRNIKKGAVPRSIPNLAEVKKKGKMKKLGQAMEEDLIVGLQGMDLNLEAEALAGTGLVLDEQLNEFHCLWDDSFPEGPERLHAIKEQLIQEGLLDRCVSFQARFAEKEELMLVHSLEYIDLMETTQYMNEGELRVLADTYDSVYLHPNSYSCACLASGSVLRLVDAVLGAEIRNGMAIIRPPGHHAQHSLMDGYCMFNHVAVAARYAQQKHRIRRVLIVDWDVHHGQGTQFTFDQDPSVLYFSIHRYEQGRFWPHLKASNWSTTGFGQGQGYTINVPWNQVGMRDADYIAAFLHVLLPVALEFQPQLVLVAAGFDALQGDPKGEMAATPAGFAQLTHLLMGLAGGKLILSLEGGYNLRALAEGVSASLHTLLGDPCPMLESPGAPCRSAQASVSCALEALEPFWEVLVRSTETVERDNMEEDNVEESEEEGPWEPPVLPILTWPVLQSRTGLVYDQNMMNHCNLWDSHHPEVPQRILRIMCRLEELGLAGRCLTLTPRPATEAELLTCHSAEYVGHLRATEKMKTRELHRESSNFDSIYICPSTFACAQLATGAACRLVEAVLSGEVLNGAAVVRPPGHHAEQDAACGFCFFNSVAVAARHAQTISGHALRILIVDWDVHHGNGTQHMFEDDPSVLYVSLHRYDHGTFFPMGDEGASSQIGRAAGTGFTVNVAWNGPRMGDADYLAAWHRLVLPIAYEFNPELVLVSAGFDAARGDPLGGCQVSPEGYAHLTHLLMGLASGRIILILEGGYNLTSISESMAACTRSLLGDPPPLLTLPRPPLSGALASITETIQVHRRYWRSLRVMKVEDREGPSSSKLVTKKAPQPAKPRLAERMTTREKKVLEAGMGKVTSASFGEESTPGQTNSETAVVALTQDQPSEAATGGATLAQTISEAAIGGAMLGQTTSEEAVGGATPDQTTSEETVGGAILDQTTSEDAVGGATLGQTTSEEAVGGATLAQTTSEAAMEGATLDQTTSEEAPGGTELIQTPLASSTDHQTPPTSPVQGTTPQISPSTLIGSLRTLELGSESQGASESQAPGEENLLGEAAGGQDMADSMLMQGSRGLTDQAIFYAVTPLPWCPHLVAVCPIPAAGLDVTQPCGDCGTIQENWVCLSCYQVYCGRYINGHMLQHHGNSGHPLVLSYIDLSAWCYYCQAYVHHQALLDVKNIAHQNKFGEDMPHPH
# [16] = molecular target: T4, Protein deacetylase HDAC6; assay: Inhibition of HDAC6 (unknown origin)
# [17] = molecular target: T3, Histone deacetylase 2; assay: Inhibition of HDAC2 (unknown origin)
# [18] = molecular target: T2, Histone deacetylase 3; assay: Inhibition of HDAC3 (unknown origin)
# T3 sequence (Q92769 whole entry): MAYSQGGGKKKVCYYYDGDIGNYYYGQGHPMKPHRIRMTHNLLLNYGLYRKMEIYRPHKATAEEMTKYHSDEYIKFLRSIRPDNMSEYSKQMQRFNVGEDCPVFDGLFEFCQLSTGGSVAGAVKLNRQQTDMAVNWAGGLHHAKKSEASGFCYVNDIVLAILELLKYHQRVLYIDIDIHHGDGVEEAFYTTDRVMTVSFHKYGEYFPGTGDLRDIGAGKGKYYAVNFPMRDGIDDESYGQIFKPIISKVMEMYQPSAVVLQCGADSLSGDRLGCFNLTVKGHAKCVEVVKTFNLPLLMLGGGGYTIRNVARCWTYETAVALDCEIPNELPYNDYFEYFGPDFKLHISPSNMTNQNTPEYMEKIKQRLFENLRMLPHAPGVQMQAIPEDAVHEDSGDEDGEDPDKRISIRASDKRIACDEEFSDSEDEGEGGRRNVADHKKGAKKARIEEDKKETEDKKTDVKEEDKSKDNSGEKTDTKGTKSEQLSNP
# Chain of CYP2D6 (P10635 whole entry): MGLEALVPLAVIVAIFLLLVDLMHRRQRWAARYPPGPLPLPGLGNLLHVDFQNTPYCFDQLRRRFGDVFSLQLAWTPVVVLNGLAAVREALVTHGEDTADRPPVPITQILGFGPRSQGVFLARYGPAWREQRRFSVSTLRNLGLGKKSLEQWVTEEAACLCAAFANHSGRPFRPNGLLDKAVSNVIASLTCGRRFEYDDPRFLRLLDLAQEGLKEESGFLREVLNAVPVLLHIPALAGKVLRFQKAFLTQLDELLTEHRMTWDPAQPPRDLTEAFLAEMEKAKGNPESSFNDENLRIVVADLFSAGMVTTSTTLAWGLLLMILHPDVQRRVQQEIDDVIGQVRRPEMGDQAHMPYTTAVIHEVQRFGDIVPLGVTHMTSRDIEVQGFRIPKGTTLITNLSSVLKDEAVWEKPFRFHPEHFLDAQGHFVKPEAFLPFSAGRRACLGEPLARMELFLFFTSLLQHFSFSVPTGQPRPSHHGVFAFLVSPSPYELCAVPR
# T2 sequence (O15379 whole entry): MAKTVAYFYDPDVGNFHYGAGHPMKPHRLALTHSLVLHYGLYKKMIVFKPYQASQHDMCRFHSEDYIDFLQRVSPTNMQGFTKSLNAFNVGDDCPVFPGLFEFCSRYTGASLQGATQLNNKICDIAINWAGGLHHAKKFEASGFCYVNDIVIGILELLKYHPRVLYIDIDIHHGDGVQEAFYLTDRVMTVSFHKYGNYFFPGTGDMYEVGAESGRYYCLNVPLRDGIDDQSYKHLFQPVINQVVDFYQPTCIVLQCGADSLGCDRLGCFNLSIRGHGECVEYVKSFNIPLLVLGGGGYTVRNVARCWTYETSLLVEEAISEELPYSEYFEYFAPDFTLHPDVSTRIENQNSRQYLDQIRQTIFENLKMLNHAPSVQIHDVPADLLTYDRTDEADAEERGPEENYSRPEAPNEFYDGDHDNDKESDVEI
# Chain of CYP2C19 (P33261 whole entry): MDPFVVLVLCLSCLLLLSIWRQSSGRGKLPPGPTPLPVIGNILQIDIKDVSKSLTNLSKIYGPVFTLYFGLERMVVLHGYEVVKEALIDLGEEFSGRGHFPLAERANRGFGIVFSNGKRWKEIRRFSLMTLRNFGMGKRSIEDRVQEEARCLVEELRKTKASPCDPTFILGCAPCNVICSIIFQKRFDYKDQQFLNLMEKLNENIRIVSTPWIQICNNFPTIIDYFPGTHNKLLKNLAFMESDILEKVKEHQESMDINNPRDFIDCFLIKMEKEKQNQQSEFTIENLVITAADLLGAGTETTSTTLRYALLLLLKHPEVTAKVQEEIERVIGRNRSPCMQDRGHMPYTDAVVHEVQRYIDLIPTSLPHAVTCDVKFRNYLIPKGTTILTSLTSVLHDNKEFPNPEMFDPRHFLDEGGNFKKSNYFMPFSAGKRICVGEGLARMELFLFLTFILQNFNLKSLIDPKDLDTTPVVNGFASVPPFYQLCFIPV
# Chain of CYP3A4 (P08684 whole entry): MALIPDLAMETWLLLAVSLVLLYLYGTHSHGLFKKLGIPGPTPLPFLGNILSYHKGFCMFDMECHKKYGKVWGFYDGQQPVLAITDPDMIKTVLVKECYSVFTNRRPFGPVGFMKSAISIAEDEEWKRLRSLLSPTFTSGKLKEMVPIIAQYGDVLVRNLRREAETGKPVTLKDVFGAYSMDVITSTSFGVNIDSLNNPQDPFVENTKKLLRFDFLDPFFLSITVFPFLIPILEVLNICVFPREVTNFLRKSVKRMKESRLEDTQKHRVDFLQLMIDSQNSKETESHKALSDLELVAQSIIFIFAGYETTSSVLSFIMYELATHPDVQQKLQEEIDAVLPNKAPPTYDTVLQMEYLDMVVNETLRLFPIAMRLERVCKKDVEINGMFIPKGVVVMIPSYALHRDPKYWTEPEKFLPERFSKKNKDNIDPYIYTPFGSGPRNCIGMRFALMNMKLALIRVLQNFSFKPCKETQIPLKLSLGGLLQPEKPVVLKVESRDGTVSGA
Structure (SMILES),IC50 ([2]; k562) [nM],Stability [4] [%],IC50 [5] [nM],"inhibition at 0.5 h, 10 µM [7] [%]","IC50 ([1]; Homo sapiens, A549, 72 h) [nM]","IC50 ([2]; Homo sapiens, K562, 72 h) [nM]","inhibition at 0.5 h, 10 µM [8] [%]","remaining at 0.5 h, 1 µM [3] [%]","inhibition at 0.5 h, 10 µM [9] [%]",solubility [10] [µM],"remaining at 0.5 h, 1 µM [11] [%]","inhibition at 0.25 h, 10 µM [12] [%]","IC50 ([6]; Homo sapiens, HCT-116, 72 h) [nM]",also measured
"O=C(/C=C/c1ccc2c(c1)C(=O)CC1(CCN(Cc3ccccc3)C1)O2)NO (single isomer, unassigned; (-))",119,23,26,,,,,,,,,,,"IC50 ([1]; a549): 332 nM; Stability ([3]; microsomes, 0.5 h, 1 µM): 19%; IC50 ([6]; hct-116): 66 nM"
O=C(/C=C/c1ccc2c(c1)C(=O)CC1(CCCN(CCc3ccccc3)CC1)O2)NO (racemic),,,56,81,184,188,52,39,41,> 500,27,5,62,
O=C(/C=C/c1ccc2c(c1)C(=O)CC1(CCN(Cc3ccccc3)C1)O2)NO (stereo in doubt; 32j),130,11,37,,,,,,,,,,,IC50 ([1]; a549): 303 nM; IC50 ([6]; hct-116): 71 nM
CN1CCCC2(CC1)CC(=O)c1cc(/C=C/C(=O)NO)ccc1O2 (racemic),,,114,9,534,329,5,62,12,> 500,79,5,98,
O=C(/C=C/c1ccc2c(c1)C(=O)CC1(CCN(CCc3ccccc3)C1)O2)NO (racemic),,,27,59,272,102,41,31,64,> 500,31,5,43,
O=C(/C=C/c1ccc2c(c1)C(=O)CC1(CCN(Cc3ccccc3)C1)O2)NO (racemic),271,24,52,39,389,,70,27,69,> 500,,5,72,IC50 [16]: 123 nM; IC50 [17]: 82 nM; IC50 [18]: 28 nM

# Further lines, with some results ahead:
IC50 ([2]; k562) [nM],Stability [4] [%],IC50 [5] [nM],"inhibition at 0.5 h, 10 µM [7] [%]","IC50 ([1]; Homo sapiens, A549, 72 h) [nM]","IC50 ([2]; Homo sapiens, K562, 72 h) [nM]","inhibition at 0.5 h, 10 µM [8] [%]","remaining at 0.5 h, 1 µM [3] [%]","inhibition at 0.5 h, 10 µM [9] [%]",solubility [10] [µM],"remaining at 0.5 h, 1 µM [11] [%]","inhibition at 0.25 h, 10 µM [12] [%]",Structure (SMILES),"IC50 ([6]; Homo sapiens, HCT-116, 72 h) [nM]",also measured
,,,61,,,43,47,34,,63,5,O=C(/C=C/c1ccc2c(c1)C(=O)CC1(CCN(Cc3ccc(F)cc3)CC1)O2)NO,,IC50 [13]: 92 nM; IC50 [14]: 320 nM
,,,42,,,41,57,40,,66,13,O=C(/C=C/c1ccc2c(c1)C(=O)CC1(CCN(CCc3ccccc3)CC1)O2)NO,,IC50 [15]: 138 nM; IC50 [14]: 199 nM
,,73,,371,162,,25,,,19,,O=C(/C=C/c1ccc2c(c1)C(=O)CC1(CCCN(Cc3ccccc3)CC1)O2)NO (racemic),47,IC50 [16]: 151 nM; IC50 [17]: 72 nM; IC50 [18]: 30 nM
